The values below come from ChEMBL document CHEMBL5653606 (J Pharmacol Exp Ther, 2011).

The source made the active and inactive calls.

For data set [1], the target named is T1, Fatty-acid amide hydrolase 1 (Rattus norvegicus) (UniProt P97612).
T1 sequence (whole entry): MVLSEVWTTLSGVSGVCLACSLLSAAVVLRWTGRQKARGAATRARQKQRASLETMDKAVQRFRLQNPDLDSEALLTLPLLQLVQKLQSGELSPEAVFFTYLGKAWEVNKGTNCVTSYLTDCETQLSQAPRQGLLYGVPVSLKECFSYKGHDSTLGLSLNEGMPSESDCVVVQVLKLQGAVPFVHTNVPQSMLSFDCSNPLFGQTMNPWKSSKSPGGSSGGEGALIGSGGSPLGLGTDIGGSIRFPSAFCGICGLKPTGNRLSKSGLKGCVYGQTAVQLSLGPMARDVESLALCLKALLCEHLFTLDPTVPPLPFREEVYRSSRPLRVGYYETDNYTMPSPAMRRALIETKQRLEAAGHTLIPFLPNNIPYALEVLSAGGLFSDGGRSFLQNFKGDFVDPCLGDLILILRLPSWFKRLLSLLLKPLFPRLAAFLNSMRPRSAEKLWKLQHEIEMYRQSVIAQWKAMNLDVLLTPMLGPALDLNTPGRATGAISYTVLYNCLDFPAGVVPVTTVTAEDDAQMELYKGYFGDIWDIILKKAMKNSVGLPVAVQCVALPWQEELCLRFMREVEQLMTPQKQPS
Description: In vivo inhibition of FAAH in CFA induced Sprague-Dawley rat plasma assessed as elevation of NAE level at 0.1 to 10 mg/kg, po. The data set is classed as functional, organism-based. The following applies: dose 0.1-10 mg/kg. Put shortly:
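Lipid (NAE) levels in rat brain and plasma measured by LC/MS after oral dosing in CFA rats; n = 3 rats/group. Time-course samples taken at 1, 2, 4, 8, 24 h after 1 mg/kg.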

Data set [2] deals with Mus musculus. The experiment in a line: In vivo inhibition of rhodamine-azide tagged FAAH expressed in mouse brain at 10 mg/kg, po by CC-ABPP method based in-gel fluorescence scanning analysis. The data set is classed as functional, organism-based.
The test system of data set [3] is Mus musculus. Description: Antinociceptive activity in C57BL6/J mouse assessed as effect in locomotive activity at 1 to 10 mg/kg, po administered for 4 hrs. The data set is classed as functional, organism-based. The following applies: dose 1-10 mg/kg. Put shortly:
(§1)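 Male C57BL/6J mice, 7 weeks old, n = 8/group, dosed orally at 1 or 10 mg/kg in PEG 300 (4 ml/kg). Tetrad tested 4 h postdose: locomotor activity, tail-immersion thermal nociception, catalepsy (assessed 60 s), body temperature. Means ± S.E.M. versus vehicle.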

Data set [4] can be described thus: Tmax in rat at 5 mg/kg, po measured upto 24 hrs by LC/MS analysis. The data set is classed as ADME, organism-based. The following applies: in vivo.
The test system of a further data set is Rattus norvegicus. The experiment in a line: Antihyperalgesic activity in MIA induced Sprague-Dawley rat assessed as reduction in mechanical allodynia at 3 mg/kg, po administered for 1 day and measured after 2 to 4 hrs. The data set is classed as functional, organism-based. Put shortly:
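Male Sprague-Dawley rats (220–270 g), isoflurane-anesthetized, given 2 mg MIA in 0.9% saline (50 μl) intra-articular into the knee. From day 14, oral dosing at 10 ml/kg once daily for 3 days in 4% 2-hydroxypropyl-β-cyclodextrin/1% ethanol in 0.01 M HCl. Celecoxib 30 mg/kg in 0.5% methylcellulose twice daily. Joint compression threshold by digital Randall-Selitto at 2 and 4 h postdose on days 1 and 3; n = 10/group.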

The subject of data set [5] is Mus musculus. Description: Antinociceptive activity in C57BL6/J mouse assessed as effect in body temperature at 1 to 10 mg/kg, po administered for 4 hrs. The following applies: dose 1-10 mg/kg. Format: functional, organism-based. Put shortly:
as §1

Data set [6] is described as follows: Plasma concentration in rat at 5 mg/kg, po by LC/MS analysis. The data set is classed as ADME, organism-based. The following applies: in vivo.
Data set [7] in a line: Brain concentration in CFA induced Sprague-Dawley rat at 0.1 mg/kg, po by LC/MS analysis. The data set is classed as ADME, organism-based. The following applies: in vivo, read-out: Ct.
Data set [8] addresses T1, Fatty-acid amide hydrolase 1 (Rattus norvegicus). Description: In vivo inhibition of FAAH in CFA induced Sprague-Dawley rat WBC at 0.1 to 10 mg/kg, po relative to control. Format: functional, organism-based. The following applies: dose 0.1-10 mg/kg. In a few lines: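 Brain and blood leukocyte membrane fractions from CFA rats after oral dosing. FAAH activity measured with 3H-labeled AEA substrate, quantifying released 3H-ethanolamine; n = 3 rats/group. Time course sampled at 1, 2, 4, 8, 24 h after 1 mg/kg.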

Data set [9] addresses T2, Fatty-acid amide hydrolase 1 (Homo sapiens, UniProt O00519).
T2 sequence (O00519 whole entry): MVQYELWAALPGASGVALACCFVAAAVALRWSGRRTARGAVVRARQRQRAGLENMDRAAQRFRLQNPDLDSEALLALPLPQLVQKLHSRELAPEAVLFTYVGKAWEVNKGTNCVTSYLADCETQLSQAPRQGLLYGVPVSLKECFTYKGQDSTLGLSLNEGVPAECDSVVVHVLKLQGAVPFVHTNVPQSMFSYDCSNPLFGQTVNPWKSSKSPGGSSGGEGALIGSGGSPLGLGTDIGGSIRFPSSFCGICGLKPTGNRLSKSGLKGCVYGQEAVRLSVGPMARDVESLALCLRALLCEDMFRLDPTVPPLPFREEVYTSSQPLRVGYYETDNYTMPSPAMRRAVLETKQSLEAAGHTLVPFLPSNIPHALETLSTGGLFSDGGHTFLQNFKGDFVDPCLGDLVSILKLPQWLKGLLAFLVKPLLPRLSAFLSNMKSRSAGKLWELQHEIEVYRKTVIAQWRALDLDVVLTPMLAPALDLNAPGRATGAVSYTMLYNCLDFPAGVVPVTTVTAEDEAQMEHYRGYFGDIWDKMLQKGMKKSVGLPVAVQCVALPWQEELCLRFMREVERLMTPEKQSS
Description: Inhibition of human FAAH assessed as kinact/Ki ratio incubated for 1 min in presence of glutamate dehydrogenase by 384-well format microplate reader assay.

Data set [10] concerns the target T3, Fatty-acid amide hydrolase 1 (Homo sapiens) (UniProt O00519).
T3 sequence (whole entry): T2 sequence (O00519 whole entry)
Description: Inhibition of FAAH in human brain at 10 uM in presence of FP-rhodamine by competitive activity-based protein profiling method. The data set is classed as tissue-based. Put shortly:
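Competitive ABPP on human and mouse brain, liver and heart proteomes (membrane and soluble fractions), exposed to compound at 10 or 100 μM or to DMSO. Serine hydrolases were then labeled with FP-rhodamine. Gels were read by fluorescence scanning, and loss of band labeling (FAAH or other hydrolases by kDa) was judged.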

The target in data set [11] is T4, Fatty-acid amide hydrolase 1 (Rattus norvegicus, UniProt P97612).
T4 sequence (P97612 whole entry): T1 sequence (whole entry)
Description: Inhibition of rat FAAH assessed as kinact/Ki ratio incubated for 1 min in presence of glutamate dehydrogenase by 384-well format microplate reader assay.

A short description of data set [12]: Brain concentration in rat at 1 mg/kg, po administered for 4 hrs by LC/MS analysis. The data set is classed as ADME, organism-based. Particulars: read-out: Ct. In a few lines: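 Rats dosed orally at 1 mg/kg. Plasma and brain concentrations measured at 1, 2, 4, 8 and 24 h.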

Turning to `O=C(Nc1cccnn1)N1CCC(=Cc2cccc(Oc3ccc(C(F)(F)F)cn3)c2)CC1`, the inhibition result (in data set [1]; in the data set with Mus musculus [2]; in [10]) was “Active” throughout. In addition, the Activity entry in the data set on Mus musculus [3] and in the data set with Mus musculus [5] was “Non-Toxic” each time. In [4], the Tmax (usually the time at which the peak concentration occurs) is 2 h. Moreover, the outcome in the data set with Rattus norvegicus was Active. The concentration in [6] came out at 2800 nM; in data set [7], 38.9 nM. In data set [8], the inhibition – broadly, the relative decrease from the control value, in per cent – amounted to 98%. The IC50 (commonly the midpoint of a concentration-inhibition curve) in data set [9] amounted to 50.4 nM; in [11] it was 43.1 nM. Besides, the concentration at 4 h in [12] was 870 nM.
